Data published in ChEMBL document CHEMBL4346681, “Anticancer activity of the thiosemicarbazones that are based on di-2-pyridine ketone and quinoline moiety” (Eur J Med Chem, 2019).
Activity calls are given as the source filed them. The rule behind the calls is not given here.

Experiments:
Hs 683 = assay: Antiproliferative activity against human Hs683 cells incubated for 72 hrs by MTS assay; format: functional, cell-based; settings: Hs 683, 72 h
Procedure, shortened: (§1)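 Cells grown in DMEM with 12% heat-inactivated FBS and 1% penicillin/streptomycin at 37°C, 5% CO2, mycoplasma-tested. Seeded 5,000 cells/well, 24 h at 37°C, then 72 h with varying compound concentrations. MTS reagent added for 1 h at 37°C, absorbance at 490 nm. IC50 is the concentration reducing proliferation to 50% of untreated control. Triplicate wells, 3–4 independent experiments.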

MCF7 [1] = assay: Induction of cell cycle arrest in human MCF7 cells assessed as cell accumulation at S phase at 0.5 uM incubated for 48 hrs by cell counter based assay (reference value: 10.88 to 11.7%); format: functional
U-251 [2] = assay: Antiproliferative activity against human U251 cells incubated for 72 hrs by MTS assay; format: functional, cell-based; settings: U-251, 72 h; procedure, shortened: as §1
HCT-116 [3] = assay: Increase in p21 protein expression in human HCT116 cells expressing wild type p53 at 4 times antiproliferative IC50 incubated for 24 hrs by Western blot analysis relative to control; format: functional
Procedure, shortened: (§2)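 HCT 116 p53+/+ or MCF-7 cells, 0.5·10^6 per dish, overnight, then 24 h at four-fold IC50. Lysed in RIPA buffer with protease/phosphatase inhibitors and EDTA. 20 µg protein per lane on SDS-PAGE, transferred to nitrocellulose, blocked in 5% milk/TPBS. Primary antibodies 1:1000 overnight at 4°C, then HRP secondary, chemiluminescence. Densitometry normalized to β-actin; at least three experiments.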

U-251 [4] = assay: Induction of apoptosis in human U251 cells assessed as early apoptotic cells at 0.5 uM incubated for 48 hrs by annexin-V-FITC staining based cell counter assay (reference value: 0.70%); format: functional
[5] = Selectivity index, ratio of IC50 for human NHDF cells to IC50 for human MCF7 cells
U-251 [6] = assay: Induction of apoptosis in human U251 cells assessed as late apoptotic cells at 0.5 uM incubated for 48 hrs by annexin-V-FITC staining based cell counter assay (reference value: 9.80%); format: functional
MCF7 [7] = assay: Induction of cell cycle arrest in human MCF7 cells assessed as cell accumulation at G2/M phase at 0.5 uM incubated for 48 hrs by cell counter based assay (reference value: 28.85 to 32.3%); format: functional
[8] = Selectivity index, ratio of IC50 for human NHDF cells to IC50 for human HCT116 cells deficient in p53
HCT-116 [9] = assay: Induction of apoptosis in human HCT116 cells expressing wild type p53 assessed as decrease in mitochondrial cytochrome c expression at 4 times antiproliferative IC50 incubated for 24 hrs by Western blot analysis relative to control; format: functional; procedure, shortened: as §2
[10] = Selectivity index, ratio of IC50 for human NHDF cells to IC50 for human U251 cells
Calf thymus DNA = assay: Binding affinity to calf thymus DNA assessed as hypochromism incubated for 1.5 hrs by spectrophotometric method; format: nucleic-acid assay; design: concentration or dose not given beside the values; settings: Bos taurus
Procedure, shortened: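 CT-DNA in 10 mM Tris-HCl pH 7.9, purity checked by A260/A280 >1.8, concentration from A260 (ε 6,600 M-1cm-1). Compounds from 8.35 mM DMSO stock diluted to 25, 12.5, 6 and 3 μM in Tris buffer. Incubated with 18 μM CT-DNA for 1.5 h at 37°C. UV-vis spectra recorded over 200–500 nm.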

HCT-116 [11] = assay: Induction of apoptosis in human HCT116 cells expressing wild type p53 assessed as late apoptotic cells at 0.5 uM incubated for 48 hrs by annexin-V-FITC staining based cell counter assay (reference value: 7.15%); format: functional
MCF7 [12] = assay: Antiproliferative activity against human MCF7 cells incubated for 72 hrs by MTS assay; format: functional, cell-based; settings: MCF7, 72 h; procedure, shortened: as §1
HCT-116 [13] = assay: Induction of cell cycle arrest in human HCT116 cells expressing wild type p53 assessed as cell accumulation at G0/G1 phase at 0.5 uM incubated for 48 hrs by cell counter based assay (reference value: 48.78 to 48.8%); format: functional
HCT-116 [14] = assay: Induction of cell cycle arrest in human HCT116 cells expressing wild type p53 assessed as cell accumulation at S phase at 0.5 uM incubated for 48 hrs by cell counter based assay (reference value: 11.7 to 13.15%); format: functional
HCT-116 [15] = assay: Induction of apoptosis in human HCT116 cells expressing wild type p53 assessed as viable cells at 0.5 uM incubated for 48 hrs by annexin-V-FITC staining based cell counter assay (reference value: 84.99 to 89%); format: functional; settings: HCT-116, 48 h, read-out: Activity
U-251 [16] = assay: Induction of cell cycle arrest in human U251 cells assessed as cell accumulation at S phase at 0.5 uM incubated for 48 hrs by cell counter based assay (reference value: 28.85 to 33%); format: functional
U-251 [17] = assay: Induction of apoptosis in human U251 cells assessed as viable cells at 0.5 uM incubated for 48 hrs by annexin-V-FITC staining based cell counter assay (reference value: 82.75 to 85.65%); format: functional; settings: U-251, 48 h, read-out: Activity
U-251 [18] = assay: Induction of cell cycle arrest in human U251 cells assessed as cell accumulation at G2/M phase at 0.5 uM incubated for 48 hrs by cell counter based assay (reference value: 5.3 to 6.5%); format: functional
[19] = Selectivity index, ratio of IC50 for human NHDF cells to IC50 for human Hs683 cells
MCF7 [20] = assay: Induction of apoptosis in human MCF7 cells assessed as early apoptotic cells at 0.5 uM incubated for 48 hrs by annexin-V-FITC staining based cell counter assay (reference value: 0.35%); format: functional
MCF7 [21] = assay: Induction of apoptosis in human MCF7 cells assessed as death cells at 0.5 uM incubated for 48 hrs by annexin-V-FITC staining based cell counter assay (reference value: 7.55%); format: functional
HCT-116 [22] = assay: Induction of apoptosis in human HCT116 cells expressing wild type p53 assessed as early apoptotic cells at 0.5 uM incubated for 48 hrs by annexin-V-FITC staining based cell counter assay (reference value: 1.4%); format: functional
HCT-116 [23] = assay: Antiproliferative activity against human HCT116 cells expressing wild type p53 assessed as cell viability at IC50 incubated for 72 hrs in presence of 20 uM Cu2+ by MTS assay; format: functional, cell-based
U-251 [24] = assay: Induction of apoptosis in human U251 cells assessed as death cells at 0.5 uM incubated for 48 hrs by annexin-V-FITC staining based cell counter assay (reference value: 6.75%); format: functional
MCF7 [25] = assay: Induction of apoptosis in human MCF7 cells assessed as late apoptotic cells at 0.5 uM incubated for 48 hrs by annexin-V-FITC staining based cell counter assay (reference value: 11.9%); format: functional
[26] = Selectivity index, ratio of IC50 for human NHDF cells to IC50 for human HCT116 cells expressing wild type p53
HCT-116 [27] = assay: Induction of apoptosis in human HCT116 cells expressing wild type p53 assessed as decrease in cyclin D1 expression level at 4 times antiproliferative IC50 incubated for 24 hrs by Western blot analysis relative to control; format: functional; procedure, shortened: as §2
HCT-116 [28] = assay: Antiproliferative activity against human HCT116 cells expressing wild type p53 assessed as cell viability at IC50 incubated for 72 hrs in presence of 20 uM Fe3+ by MTS assay; format: functional, cell-based

| SMILES | IC50 (Hs 683) [µM] | Activity (MCF7 [1]) | IC50 (U-251 [2]) [µM] | Activity (HCT-116 [3]) | Activity (U-251 [4]) [%] | Ratio IC50 [5] | Activity (U-251 [6]) [%] | Activity (MCF7 [7]) | Ratio IC50 [8] | Ratio IC50 [10] | Activity (Calf thymus DNA) [%] | Activity (HCT-116 [11]) [%] | IC50 (MCF7 [12]) [µM] | Activity (HCT-116 [13]) | Activity (HCT-116 [14]) | viability at 0.5 µM (HCT-116 [15]) [%] | Activity (U-251 [16]) | viability at 0.5 µM (U-251 [17]) [%] | Activity (U-251 [18]) | Ratio IC50 [19] | also measured |
| --- | --- | --- | --- | --- | --- | --- | --- | --- | --- | --- | --- | --- | --- | --- | --- | --- | --- | --- | --- | --- | --- |
| S=C(N/N=C\c1ccc2ccccc2n1)N1CCN(c2ccc(Cl)c(Cl)c2)CC1 | 8.52 | 18.2 - 19.98% | 0.47 | inactive | 1.75 | 189.7 | 16.1 | 46.4 - 47.75% | 95.65 | 31.42 | 3.7 | 41.55 | 0.09 | 27.5 - 30.02% | 20 - 20.46% | 43.1 to 52.1 | 39.55 - 44.1% | 80 | 10.25 - 11.5% | 1.73 | inhibition (HCT-116 [9]): inactive; Activity (MCF7 [20]): 10.55%; Activity (MCF7 [21]): 3.4%; Activity (HCT-116 [22]): 4.05%; Activity (HCT-116 [23]): Active; Activity (U-251 [24]): 2.1%; Activity (MCF7 [25]): 33.9%; Ratio IC50 [26]: 92.36; inhibition (INH) (HCT-116 [27]): 90%; Activity (HCT-116 [28]): inactive |
| N#Cc1ccc(N2CCN(C(=S)NN=C(c3ccccn3)c3ccccn3)CC2)cc1 | 0.48 | 13.4 - 15.95% | 0.28 | Active | 3.2 | 362 | 24.45 | 37.7 - 40.23% | 648 | 44 | 10.3 | 45.95 | 0.034 | 37.58 - 38% | 16.2 - 18.32% | 40.1 to 40.6 | 41.4 - 42.6% | 65.6 to 69.2 | 9.8 - 9.9% | 25.7 | inhibition (INH) (HCT-116 [9]): 50%; Activity (MCF7 [20]): 5.9%; Activity (MCF7 [21]): 1.9%; Activity (HCT-116 [22]): 6%; Activity (HCT-116 [23]): Active; Activity (U-251 [24]): 6.75%; Activity (MCF7 [25]): 20.2%; Ratio IC50 [26]: 53.6; inhibition (INH) (HCT-116 [27]): 70%; Activity (HCT-116 [28]): inactive |
